Residues, ends and D or L forms follow the SMILES beside them.
System: human primary fibroblasts
Experiment: WST-1 cell viability assay in fibroblasts
Format: cell-based
Details: 0.1–20 μM, 24 h treatment; highest concentration
Procedure, shortened: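 Primary human fibroblasts (GM04390) grown in high-glucose DMEM with 10% heat-inactivated FBS and antibiotics at 3% O2, 5% CO2, 37 °C. Seeded at 100 000 cells/mL, switched to Optimem after 24 h, then given 0.1–20 μM test compound or DMSO at 48 h. After about 24 h, incubated 4 h with 10% WST-1 reagent; absorbance read at 450 nm.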

SMILES: C[C@H](NC(=O)[C@H](Cc1ccc(O)cc1)NC(=O)[C@H](Cc1ccc(O)cc1)NC(=O)[C@@H]1CCCN1C(=O)[C@@H]1CCCN1C(=O)[C@@H]1CCCN1C(=O)[C@@H]1CCCN1C(=O)[C@H](CCCNC(=N)N)NC(=O)[C@H](CCCNC(=N)N)NC(=O)[C@@H](N)CCCNC(=N)N)C(=O)O [Compound 2, RRR-PPPP-YYA-OH] (H-RRRPPPPYYA-OH)
- cytotoxic effects (cell viability, WST-1): did not exert any cytotoxic effects
